Activity calls are given as the source filed them. The rule behind the calls is not given here.
Experiments:
[1] = Volume of distribution in rat at 0.5 mg/kg, iv by LC-MS/MS method; type: ADME, organism-based; conditions: in vivo
Plasma [2] = assay: Plasma concentration in C57BL/6 mouse model of histamine-induced pruritus at 30 mg/kg, po; type: ADME, organism-based; conditions: in vivo
Method in brief: (§1)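 Male C57BL/6 mice got 30, 60 or 100 mg/kg PO in 30% hydroxypropyl β-cyclodextrin, pH 10.0, 120 min before the test. Histamine (8.15mM) was given intradermally to the nape of the neck just before testing, and scratch bouts were counted over 0–30 min. Diphenhydramine 30 mg/kg PO in water, 90 min before, served as control. Unbound plasma concentrations were measured.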

Plasma [3] = assay: Unbound plasma concentration in C57BL/6 mouse model of histamine-induced pruritus at 60 mg/kg, po; type: ADME, organism-based; conditions: in vivo
Method in brief: (§2)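 The formalin arm received 2% formalin subcutaneously into the dorsal hind paw, and total phase II licking and lifting was scored. The pruritus arm was dosed 120 min before histamine (8.15mM, intradermal, nape of neck), and scratch bouts were counted over 0-30 min. Unbound plasma concentration was determined at each dose.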

Plasma [4] = assay: Unbound plasma concentration in Sprague-Dawley rat model of formalin-induced nociception behavior at 30 mg/kg, po; type: ADME, organism-based; conditions: in vivo
Method in brief: (§3)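 Total phase II formalin-induced flinches were scored. Unbound plasma concentration was determined at each dose and related to the rat NaV1.7 IC50.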

Rattus norvegicus [5] = assay: Analgesic activity in Sprague-Dawley rat model of formalin-induced nociception behavior assessed as reduction in formalin-evoked paw flinching at 100 mg/kg, po; type: functional
Method in brief: (§4)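 Sprague Dawley rats got 10, 30 or 100 mg/kg PO in 30% (w/v) hydroxypropyl β-cyclodextrin, pH 10.0 with KOH. Total phase II formalin-induced flinches were counted. Morphine sulfate 2 mg/kg SC served as control. Unbound plasma levels were measured and compared with the rat NaV1.7 IC50.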

Rattus norvegicus [6] = assay: Analgesic activity in Sprague-Dawley rat model of formalin-induced nociception behavior assessed as reduction in formalin-evoked paw flinching at 10 mg/kg, po; type: functional; method in brief: as §4
[7] = Ratio of unbound plasma concentration in C57BL/6 mouse model of histamine-induced pruritus at 30 mg/kg, po to IC50 for mouse Nav1.7 by whole cell voltage clamp method; method in brief: as §2
Mus musculus [8] = assay: Anti-pruritic activity in C57BL/6 mouse model of histamine-induced pruritus assessed as reduction in histamine-induced scratching at 100 mg/kg, po dosed 120 mins before test; type: functional; method in brief: as §1
[9] = target: T1, Sodium channel protein type 9 subunit alpha (Homo sapiens, UniProt Q15858); assay: Displacement of (P)-1-(30-chloro-2-fluoro-5,50-dimethoxy-[1,10biphenyl]-4-yl)-N-(isoxazol-3-yl)-2-oxo-1,2-dihydroquinoline-6-sulfonamide[50-methoxy-C3H3] from human NaV1.7 expressed in HEK293 cell membranes incubated for 1 hr by beta counting method
T1 sequence (Q15858 whole entry): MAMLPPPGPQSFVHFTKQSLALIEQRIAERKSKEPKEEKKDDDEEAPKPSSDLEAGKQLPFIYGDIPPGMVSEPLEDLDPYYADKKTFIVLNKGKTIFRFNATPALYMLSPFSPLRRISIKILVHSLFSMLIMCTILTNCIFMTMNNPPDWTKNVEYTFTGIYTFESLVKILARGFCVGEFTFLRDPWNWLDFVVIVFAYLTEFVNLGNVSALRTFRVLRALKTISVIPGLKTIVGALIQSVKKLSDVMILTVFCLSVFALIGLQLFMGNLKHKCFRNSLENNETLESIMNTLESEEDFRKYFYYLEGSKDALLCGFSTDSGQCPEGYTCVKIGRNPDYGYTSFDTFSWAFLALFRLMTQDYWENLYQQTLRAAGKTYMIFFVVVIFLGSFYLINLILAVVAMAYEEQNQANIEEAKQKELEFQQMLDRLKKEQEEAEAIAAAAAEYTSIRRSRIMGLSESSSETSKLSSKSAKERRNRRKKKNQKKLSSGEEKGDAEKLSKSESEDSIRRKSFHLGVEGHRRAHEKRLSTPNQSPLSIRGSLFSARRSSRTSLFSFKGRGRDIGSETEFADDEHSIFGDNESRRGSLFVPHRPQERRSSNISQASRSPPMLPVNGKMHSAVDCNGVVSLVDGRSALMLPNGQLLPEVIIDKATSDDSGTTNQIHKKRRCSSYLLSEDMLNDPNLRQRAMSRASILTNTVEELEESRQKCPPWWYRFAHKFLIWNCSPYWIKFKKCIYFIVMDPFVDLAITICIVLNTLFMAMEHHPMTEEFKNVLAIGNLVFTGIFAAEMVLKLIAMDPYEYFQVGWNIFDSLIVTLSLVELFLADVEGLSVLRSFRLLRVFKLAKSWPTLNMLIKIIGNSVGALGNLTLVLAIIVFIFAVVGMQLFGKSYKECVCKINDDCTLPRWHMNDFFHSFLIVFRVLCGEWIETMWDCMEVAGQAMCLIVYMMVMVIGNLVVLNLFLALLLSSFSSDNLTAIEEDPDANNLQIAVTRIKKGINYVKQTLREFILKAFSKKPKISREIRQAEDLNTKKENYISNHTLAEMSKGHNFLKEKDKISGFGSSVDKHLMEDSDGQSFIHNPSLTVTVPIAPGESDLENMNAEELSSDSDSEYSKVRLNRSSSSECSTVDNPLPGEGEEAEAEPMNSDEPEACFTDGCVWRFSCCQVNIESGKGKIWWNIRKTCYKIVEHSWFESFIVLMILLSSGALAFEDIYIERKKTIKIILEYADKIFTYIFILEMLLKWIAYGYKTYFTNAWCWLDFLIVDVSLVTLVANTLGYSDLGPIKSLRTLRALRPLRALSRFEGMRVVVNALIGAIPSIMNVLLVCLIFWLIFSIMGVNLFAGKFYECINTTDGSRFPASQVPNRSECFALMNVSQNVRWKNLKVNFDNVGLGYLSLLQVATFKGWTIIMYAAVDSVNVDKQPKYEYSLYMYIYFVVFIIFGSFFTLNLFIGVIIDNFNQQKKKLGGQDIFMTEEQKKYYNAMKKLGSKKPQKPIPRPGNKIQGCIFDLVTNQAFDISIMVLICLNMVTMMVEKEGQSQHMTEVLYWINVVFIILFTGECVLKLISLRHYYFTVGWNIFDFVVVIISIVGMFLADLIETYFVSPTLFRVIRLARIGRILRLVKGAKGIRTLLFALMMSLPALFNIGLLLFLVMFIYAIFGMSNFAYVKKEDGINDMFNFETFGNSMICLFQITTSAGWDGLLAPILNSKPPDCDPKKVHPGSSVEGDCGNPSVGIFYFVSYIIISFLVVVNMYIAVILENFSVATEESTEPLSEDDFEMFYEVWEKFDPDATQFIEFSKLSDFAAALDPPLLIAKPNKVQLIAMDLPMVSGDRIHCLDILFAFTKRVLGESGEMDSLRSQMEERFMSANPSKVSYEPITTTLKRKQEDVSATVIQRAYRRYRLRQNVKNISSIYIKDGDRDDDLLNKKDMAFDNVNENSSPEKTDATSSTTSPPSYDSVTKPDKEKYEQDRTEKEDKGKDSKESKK
Method in brief: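 Human NaV1.7 radioligand displacement using the tritiated 5'-methoxy-labelled dihydroquinoline sulfonamide ligand, which binds the VSDIV pocket.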

[10] = Ratio of unbound plasma concentration in Sprague-Dawley rat model of formalin-induced nociception behavior at 10 mg/kg, po to IC50 for rat Nav1.7 by whole cell voltage clamp method; method in brief: as §3
Plasma [11] = assay: Unbound plasma concentration in C57BL/6 mouse model of formalin-induced nociception behavior at 60 mg/kg, po; type: ADME, organism-based; conditions: in vivo; method in brief: as §2
[12] = Half life in rat at 0.5 mg/kg, iv by LC-MS/MS method; type: ADME, organism-based; conditions: in vivo
Method in brief: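 Male rats got 0.5 mg/kg IV as a DMSO solution. Unbound clearance was taken as rat clearance divided by the unbound fraction from equilibrium dialysis.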

[13] = target: Histamine H1 receptor (Homo sapiens) (UniProt P35367); assay: Displacement of [3H]pyrilamine from human recombinant histamine H1 receptor expressed in HEK293 cells at 10 uM by radioligand displacement assay; type: cell-based
Sequence of Histamine H1 receptor (Homo sapiens) (P35367 whole entry): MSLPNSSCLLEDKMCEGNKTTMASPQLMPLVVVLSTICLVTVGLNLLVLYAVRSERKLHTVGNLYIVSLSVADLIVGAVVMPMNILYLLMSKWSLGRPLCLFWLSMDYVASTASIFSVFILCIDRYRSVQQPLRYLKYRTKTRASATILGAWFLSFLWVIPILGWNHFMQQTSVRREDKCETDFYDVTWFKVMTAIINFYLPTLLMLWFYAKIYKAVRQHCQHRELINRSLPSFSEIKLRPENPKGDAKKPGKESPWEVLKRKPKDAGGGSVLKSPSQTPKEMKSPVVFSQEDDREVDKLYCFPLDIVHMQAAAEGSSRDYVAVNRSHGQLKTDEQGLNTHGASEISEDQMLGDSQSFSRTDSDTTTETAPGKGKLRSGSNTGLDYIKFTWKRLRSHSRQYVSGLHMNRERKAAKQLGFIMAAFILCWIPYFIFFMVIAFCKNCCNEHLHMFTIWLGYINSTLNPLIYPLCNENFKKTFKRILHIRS

[14] = Ratio of unbound plasma concentration in C57BL/6 mouse model of histamine-induced pruritus at 60 mg/kg, po to IC50 for mouse Nav1.7 by whole cell voltage clamp method; method in brief: as §2
[15] = Half life in rat at 10 mg/kg, po by LC-MS/MS method; type: ADME, organism-based; conditions: in vivo
[16] = Ratio of unbound plasma concentration in Sprague-Dawley rat model of formalin-induced nociception behavior at 30 mg/kg, po to IC50 for rat Nav1.7 by whole cell voltage clamp method; method in brief: as §3
[17] = target: T1, Sodium channel protein type 9 subunit alpha; assay: Inhibition of human NaV1.7 expressed in HEK293 cells at holding potential of -125 mV with test potentials to -10 mV by whole cell voltage clamp method; type: cell-based
[18] = Tmax in rat at 10 mg/kg, po by LC-MS/MS method; type: ADME, organism-based; conditions: in vivo
Mus musculus [19] = assay: Anti-pruritic activity in C57BL/6 mouse model of histamine-induced pruritus assessed as reduction in histamine-induced scratching at 30 mg/kg, po dosed 120 mins before test; type: functional; method in brief: as §1
[20] = Cmax in mouse at 30 mg/kg, po by LC-MS/MS method; type: ADME, organism-based; design: dose 30 mg/kg, route oral; conditions: in vivo
[21] = Ratio of unbound plasma concentration in C57BL/6 mouse model of formalin-induced nociception behavior at 100 mg/kg, po to IC50 for mouse Nav1.7 by whole cell voltage clamp method
Method in brief: (§5)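 Male C57BL/6 mice got 30, 60 or 100 mg/kg PO in 30% (w/v) hydroxypropyl β-cyclodextrin in water, pH 10.0 with KOH. Formalin (2%) was injected subcutaneously into the dorsal hind paw, and total phase II paw licking and lifting were scored. Morphine sulfate 3 mg/kg SC served as control. Unbound plasma concentration was divided by the mouse NaV1.7 IC50.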

Plasma [22] = assay: Unbound plasma concentration in C57BL/6 mouse model of formalin-induced nociception behavior at 30 mg/kg, po; type: ADME, organism-based; conditions: in vivo; method in brief: as §2
[23] = Unbound fraction in mouse plasma at 5 uM by ultracentrifugation and LC-MS/MS method; type: ADME, cell-free
[24] = Oral bioavailability in rat at 10 mg/kg by LC-MS/MS method; type: ADME, organism-based; conditions: in vivo
Plasma [25] = assay: Unbound plasma concentration in C57BL/6 mouse model of formalin-induced nociception behavior at 100 mg/kg, po; type: ADME, organism-based; conditions: in vivo; method in brief: as §2
[26] = Unbound fraction in rat plasma at 5 uM by ultracentrifugation and LC-MS/MS method; type: ADME, cell-free
Plasma [27] = assay: Plasma concentration in C57BL/6 mouse model of formalin-induced nociception behavior at 100 mg/kg, po; type: ADME, organism-based; conditions: in vivo; method in brief: as §5
[28] = target: Sodium channel protein type 5 subunit alpha (Homo sapiens, UniProt Q14524); assay: Inhibition of human NaV1.5 expressed in […] cells at holding potential of -125 mV with test potentials to -10 mV by whole cell voltage clamp method; type: cell-based
Sequence of Sodium channel protein type 5 subunit alpha (Q14524 whole entry): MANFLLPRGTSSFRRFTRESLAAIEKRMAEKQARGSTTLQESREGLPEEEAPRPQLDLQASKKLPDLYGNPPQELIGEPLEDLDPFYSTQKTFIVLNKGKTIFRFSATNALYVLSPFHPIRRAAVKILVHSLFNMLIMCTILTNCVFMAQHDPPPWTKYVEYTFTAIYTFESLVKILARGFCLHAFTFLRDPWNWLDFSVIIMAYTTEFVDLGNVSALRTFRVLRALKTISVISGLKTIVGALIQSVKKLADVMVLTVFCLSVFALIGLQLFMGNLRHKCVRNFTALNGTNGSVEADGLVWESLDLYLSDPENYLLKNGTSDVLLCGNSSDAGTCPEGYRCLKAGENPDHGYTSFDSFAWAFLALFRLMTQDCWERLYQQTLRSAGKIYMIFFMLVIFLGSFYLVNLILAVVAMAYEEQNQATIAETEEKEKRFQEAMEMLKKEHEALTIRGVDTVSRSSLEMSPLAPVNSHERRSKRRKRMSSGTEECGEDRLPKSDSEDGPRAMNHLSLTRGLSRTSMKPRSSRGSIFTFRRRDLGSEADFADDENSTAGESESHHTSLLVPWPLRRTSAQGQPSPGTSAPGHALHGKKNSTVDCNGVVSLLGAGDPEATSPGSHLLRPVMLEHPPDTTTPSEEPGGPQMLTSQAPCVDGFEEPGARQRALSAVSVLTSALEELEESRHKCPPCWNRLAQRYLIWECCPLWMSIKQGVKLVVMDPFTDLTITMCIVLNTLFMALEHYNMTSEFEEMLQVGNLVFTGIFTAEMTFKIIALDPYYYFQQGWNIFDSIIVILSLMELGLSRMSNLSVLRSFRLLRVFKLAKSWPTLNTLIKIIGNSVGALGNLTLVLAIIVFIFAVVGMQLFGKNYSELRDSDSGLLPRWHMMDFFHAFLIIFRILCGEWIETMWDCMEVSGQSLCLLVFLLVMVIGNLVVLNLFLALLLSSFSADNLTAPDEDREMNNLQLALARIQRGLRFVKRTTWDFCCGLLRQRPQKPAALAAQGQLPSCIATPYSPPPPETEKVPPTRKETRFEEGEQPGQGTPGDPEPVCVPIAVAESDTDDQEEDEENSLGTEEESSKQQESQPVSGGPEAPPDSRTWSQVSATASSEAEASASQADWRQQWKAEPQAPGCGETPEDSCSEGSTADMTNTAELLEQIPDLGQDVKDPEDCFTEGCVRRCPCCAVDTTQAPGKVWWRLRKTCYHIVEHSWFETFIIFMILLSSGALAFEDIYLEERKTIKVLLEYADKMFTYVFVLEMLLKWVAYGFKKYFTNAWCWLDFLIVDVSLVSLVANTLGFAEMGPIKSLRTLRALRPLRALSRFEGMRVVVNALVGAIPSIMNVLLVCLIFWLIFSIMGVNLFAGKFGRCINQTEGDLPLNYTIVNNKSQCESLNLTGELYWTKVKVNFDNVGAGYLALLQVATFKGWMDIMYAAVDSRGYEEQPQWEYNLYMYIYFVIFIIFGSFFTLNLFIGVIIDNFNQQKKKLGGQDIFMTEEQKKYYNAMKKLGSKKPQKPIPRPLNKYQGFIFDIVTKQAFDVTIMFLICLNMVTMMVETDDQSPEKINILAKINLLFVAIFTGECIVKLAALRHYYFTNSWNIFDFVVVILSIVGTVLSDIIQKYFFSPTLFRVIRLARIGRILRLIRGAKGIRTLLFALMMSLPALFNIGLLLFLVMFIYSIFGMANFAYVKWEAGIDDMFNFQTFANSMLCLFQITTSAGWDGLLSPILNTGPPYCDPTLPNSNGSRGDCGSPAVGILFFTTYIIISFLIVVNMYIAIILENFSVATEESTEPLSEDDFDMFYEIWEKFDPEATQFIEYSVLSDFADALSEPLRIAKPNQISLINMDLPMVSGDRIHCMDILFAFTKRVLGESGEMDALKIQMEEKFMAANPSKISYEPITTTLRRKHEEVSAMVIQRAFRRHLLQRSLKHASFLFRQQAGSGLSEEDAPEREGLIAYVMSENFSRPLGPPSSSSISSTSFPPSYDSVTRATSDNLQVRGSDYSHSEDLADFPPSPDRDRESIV

[29] = AUC (infinity) in rat at 10 mg/kg, po by LC-MS/MS method; type: ADME, organism-based; design: dose 10 mg/kg, route oral, time infinity; conditions: in vivo
[30] = Inhibition of cynomolgus monkey NaV1.7 by whole cell voltage clamp method; conditions: Macaca fascicularis
Method in brief: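 PatchXpress electrophysiology was run with a protocol giving about 20% channel inactivation. At least four concentrations at half-log spacing were applied one at a time, with washout, current recovery and holding voltage reset between each. Data were pooled from at least 10 cells, with 2–3 points per concentration, and fitted with a 4-parameter Hill curve to give one IC50.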

[31] = Clearance in pooled rat liver microsomes at 1 uM in presence of NADPH by LC-MS/MS method; type: ADME, microsome; conditions: read-out: CLH

**Q.** Which results are given for `N#Cc1cc(C(F)(F)F)ccc1N1CCOc2cc(S(=O)(=O)Nc3nccs3)c(F)cc21`?
**A.** Vd [1]: 2.5 L/kg; concentration (Plasma [2]): 61 µM; Cp(f) (Plasma [3]): 0.66 µM; Cp(f) (Plasma [4]): 0.065 µM; MPE (Rattus norvegicus [5]): 70%; MPE (Rattus norvegicus [6]): 17%; Ratio [7]: 6; MPE (Mus musculus [8]): 80%; IC50 [9]: 37 nM; Ratio [10]: 0.5; Cp(f) (Plasma [11]): 0.62 µM; half-life [12]: 3.6 h; inhibition [13]: inactive; Ratio [14]: 10; half-life [15]: 9.8 h; Ratio [16]: 1.3; IC50 [17]: 140 nM; Tmax [18]: 6.7 h; MPE (Mus musculus [19]): 37%; Cmax [20]: 58 µM; Ratio [21]: 16; Cp(f) (Plasma [22]): 0.3 µM; fraction unbound at 5 µM [23]: 0.006; bioavailability [24]: 57%; Cp(f) (Plasma [25]): 0.92 µM; fraction unbound at 5 µM [26]: 0.015; concentration (Plasma [27]): 150 µM; IC50 [28]: 320 to 330 nM; AUC(0-inf) [29]: 20 µM·h; IC50 [30]: 370 nM; microsomal CLint at 1 µM [31]: < 14 µL/min/mg

Source: ChEMBL document CHEMBL4052683, “The discovery of benzoxazine sulfonamide inhibitors of NaV1.7: Tools that bridge efficacy and target engagement” (Bioorg Med Chem Lett, 2017)
